From ChEMBL document CHEMBL3351612, “Merremins A-G, resin glycosides from Merremia hederacea with multidrug resistance reversal activity” (J Nat Prod, 2014)

Columns and labels:
[1] = Multidrug resistance reversal activity in human KB/VCR cells assessed as reduction in vinblastine IC50 at 25 uM incubated for 72 hrs by sulforhodamine B assay relative to untreated control; format: functional
Summary of the method: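 KB/VCR cells seeded 24 h, then given vinblastine serial dilutions (0.125–1 μM) with or without 25 μM sample for 72 h at 37 °C, 5% CO2. Cells fixed in 10% TCA (4 °C, 1 h), stained 15 min with 0.4% SRB in 1% HOAc, dye dissolved in 10 mM Tris base, A510 read. Fold reversal = IC50 of drug alone / IC50 with sample.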

[2] = Toxicity against human KB/VCR cells assessed as inhibition of cell growth at 25 uM incubated for 72 hrs by sulforhodamine B assay; format: cell-based; conditions: read-out: GI

Question: Which “Ratio IC50” value [1] does the source give for `CCCCC[C@H]1CCCCCCCCCC(=O)O[C@H]2[C@H](O[C@H]3[C@H](O1)O[C@H](C)[C@H](O)[C@@H]3OC(C)=O)O[C@@H](C)[C@H](O[C@@H]1O[C@@H](C)[C@H](O[C@@H]3O[C@@H](C)[C@H](OC(=O)[C@@H](C)CC)[C@@H](O)[C@H]3O)[C@@H](O[C@@H]3O[C@H](CO)[C@@H](O)[C@H](O)[C@H]3O)[C@H]1OC(=O)[C@@H](C)CC)[C@H]2O` here?
Answer: 2.3

Question: And the inhibition at 72 h, 25 µM [2]?
Answer: 0.91%

Question: Which inhibition at 72 h, 25 µM [2] does the source give for `CCCCCCCC(=O)O[C@H]1[C@H](O[C@@H]2[C@@H](O)[C@H]3OC(=O)CCCCCCCCC[C@H](CCCCC)O[C@@H]4O[C@H](C)[C@H](OC(C)=O)[C@H](O)[C@H]4O[C@@H]3O[C@H]2C)O[C@@H](C)[C@H](O[C@@H]2O[C@@H](C)[C@H](OC(=O)[C@@H](C)CC)[C@@H](O)[C@H]2O)[C@H]1O[C@@H]1O[C@H](CO)[C@@H](O)[C@H](O)[C@H]1O` here?
Answer: 93.8%

Question: Which inhibition at 72 h, 25 µM [2] does the source give for `CCCCC[C@H]1CCCCCCCCCC(=O)O[C@H]2[C@H](O[C@H]3[C@H](O1)O[C@H](C)[C@H](OC(C)=O)[C@@H]3O)O[C@@H](C)[C@H](O[C@@H]1O[C@@H](C)[C@H](O[C@@H]3O[C@@H](C)[C@H](OC(=O)[C@@H](C)CC)[C@@H](O)[C@H]3O)[C@@H](O[C@@H]3O[C@H](CO)[C@@H](O)[C@H](O)[C@H]3O)[C@H]1OC(=O)[C@@H](C)CC)[C@H]2O` here?
Answer: 97.8%

Question: Which inhibition at 72 h, 25 µM [2] does the source give for `CCCCCCCCCC(=O)O[C@H]1[C@H](O[C@@H]2[C@@H](O)[C@H]3OC(=O)CCCCCCCCC[C@H](CCCCC)O[C@@H]4O[C@H](C)[C@H](OC(C)=O)[C@H](O)[C@H]4O[C@@H]3O[C@H]2C)O[C@@H](C)[C@H](O[C@@H]2O[C@@H](C)[C@H](OC(=O)[C@@H](C)CC)[C@@H](O)[C@H]2O)[C@H]1O[C@@H]1O[C@H](CO)[C@@H](O)[C@H](O)[C@H]1O` here?
Answer: 96.6%

Question: With `CCCCC[C@H]1CCCCCCCCCC(=O)O[C@H]2[C@@H](O)[C@H](O[C@H]3[C@H](O1)O[C@H](C)[C@H](O)[C@@H]3O)O[C@@H](C)[C@@H]2O[C@@H]1O[C@@H](C)[C@H](O[C@@H]2O[C@@H](C)[C@H](O)[C@@H](O)[C@H]2O)[C@@H](O[C@@H]2O[C@H](CO)[C@@H](O)[C@H](O)[C@H]2O)[C@H]1OC(=O)[C@@H](C)CC` as the compound, how does the “Ratio IC50” value [1] read?
Answer: 15.8

Question: What about the inhibition at 72 h, 25 µM [2] of the same compound?
Answer: -0.08%

Question: For `CCCCC[C@@H](CCCCCCCCCC(=O)OC)O[C@@H]1O[C@H](C)[C@H](O)[C@H](O)[C@H]1O[C@@H]1O[C@@H](C)[C@H](O[C@@H]2O[C@@H](C)[C@H](O[C@@H]3O[C@@H](C)[C@H](OC(=O)[C@@H](C)CC)[C@@H](O)[C@H]3O)[C@@H](O[C@@H]3O[C@H](CO)[C@@H](O)[C@H](O)[C@H]3O)[C@H]2O)[C@@H](O)[C@H]1O`, which “Ratio IC50” value [1] is on record?
Answer: 2.5

Question: What about the inhibition at 72 h, 25 µM [2] of the same compound?
Answer: 0.23%

Question: With `CCCCCCCCCC(=O)O[C@H]1[C@H](O[C@@H]2[C@@H](O)[C@H]3OC(=O)CCCCCCCCC[C@H](CCCCC)O[C@@H]4O[C@H](C)[C@H](O)[C@H](O)[C@H]4O[C@@H]3O[C@H]2C)O[C@@H](C)[C@H](O[C@@H]2O[C@@H](C)[C@H](OC(=O)[C@@H](C)CC)[C@@H](O)[C@H]2O)[C@H]1O[C@@H]1O[C@H](CO)[C@@H](O)[C@H](O)[C@H]1O` as the compound, how does the inhibition at 72 h, 25 µM [2] read?
Answer: 96.7%

Question: For `CCCCC[C@H]1CCCCCCCCCC(=O)O[C@H]2[C@@H](O)[C@H](O[C@H]3[C@H](O1)O[C@H](C)[C@H](O)[C@@H]3O)O[C@@H](C)[C@@H]2O[C@@H]1O[C@@H](C)[C@H](O[C@@H]2O[C@@H](C)[C@H](OC(=O)[C@@H](C)CC)[C@@H](OC(=O)/C=C/c3ccccc3)[C@H]2O)[C@@H](O[C@@H]2O[C@H](CO)[C@@H](O)[C@H](O)[C@H]2O)[C@H]1OC(=O)[C@@H](C)CC`, which inhibition at 72 h, 25 µM [2] is on record?
Answer: 91.1%

Question: With `CCCCC[C@H]1CCCCCCCCCC(=O)O[C@H]2[C@H](O[C@H]3[C@H](O1)O[C@H](C)[C@H](O)[C@@H]3O)O[C@@H](C)[C@H](O[C@@H]1O[C@@H](C)[C@H](O[C@@H]3O[C@@H](C)[C@H](OC(=O)[C@@H](C)CC)[C@@H](O)[C@H]3O)[C@@H](O[C@@H]3O[C@H](CO)[C@@H](O)[C@H](O)[C@H]3O)[C@H]1OC(=O)[C@@H](C)CC)[C@H]2O` [MURUCOIDIN IV] as the compound, how does the inhibition at 72 h, 25 µM [2] read?
Answer: 97.5%

Question: What does the source list for `CCCCC[C@H]1CCCCCCCCCC(=O)O[C@H]2[C@@H](O)[C@H](O[C@H]3[C@H](O1)O[C@H](C)[C@H](O)[C@@H]3O)O[C@@H](C)[C@@H]2O[C@@H]1O[C@@H](C)[C@H](O[C@@H]2O[C@@H](C)[C@H](OC(=O)[C@@H](C)CC)[C@@H](O)[C@H]2O)[C@@H](O[C@@H]2O[C@H](CO)[C@@H](O)[C@H](O)[C@H]2O)[C@H]1OC(=O)[C@@H](C)CC` [MURUCOIDIN V]?
Answer: Ratio IC50 [1]: 142.5; inhibition at 72 h, 25 µM [2]: 7.72%
